Active and inactive are the calls of the source.
What was measured:
[1] = test system: Mus musculus; test: Hot-plate jump-latency activity in mouse 15 minutes after subcutaneous administration; format: functional; conditions: sc, 0.25 h, read-out: MED
Procedure, shortened: (§1)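 Male CF1 mice (18–23 g) dosed icv or sc; 15 min later placed singly on a copper hot plate held at 55 °C. Latency to jump recorded, cutoff 240 s. MED = minimum effective dose. ED200 = dose doubling jump latency.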

[2] = test system: Mus musculus; test: Doubling of hotplate jump-latency activity in mouse after intra cerebro ventricular administration of the compound; format: functional; procedure, shortened: as §1
[3] = target: T1, Neprilysin (Rattus norvegicus, UniProt P07861); test: Inhibition of enkephalinase activity in synaptic membranes prepared from rat striatum; format: cell membranes
T1 sequence (P07861 whole entry): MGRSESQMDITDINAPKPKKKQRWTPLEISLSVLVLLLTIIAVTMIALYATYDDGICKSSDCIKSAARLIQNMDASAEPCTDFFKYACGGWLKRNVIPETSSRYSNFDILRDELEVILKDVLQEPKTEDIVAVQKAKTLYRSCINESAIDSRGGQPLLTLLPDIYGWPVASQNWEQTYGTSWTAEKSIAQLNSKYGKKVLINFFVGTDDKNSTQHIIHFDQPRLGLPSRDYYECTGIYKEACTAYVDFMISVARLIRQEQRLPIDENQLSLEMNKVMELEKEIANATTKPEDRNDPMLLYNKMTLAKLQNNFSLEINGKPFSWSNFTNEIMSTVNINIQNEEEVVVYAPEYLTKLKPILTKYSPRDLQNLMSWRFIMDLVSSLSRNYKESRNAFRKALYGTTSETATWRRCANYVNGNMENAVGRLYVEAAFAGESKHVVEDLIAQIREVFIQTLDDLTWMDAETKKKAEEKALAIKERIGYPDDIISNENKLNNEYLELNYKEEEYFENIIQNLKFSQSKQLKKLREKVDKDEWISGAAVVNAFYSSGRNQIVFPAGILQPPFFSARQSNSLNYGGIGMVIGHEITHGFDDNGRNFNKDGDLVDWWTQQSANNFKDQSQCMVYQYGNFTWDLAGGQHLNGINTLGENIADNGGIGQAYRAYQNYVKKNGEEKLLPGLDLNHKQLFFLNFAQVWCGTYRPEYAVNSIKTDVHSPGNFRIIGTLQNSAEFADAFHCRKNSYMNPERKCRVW

[4] = test system: Mus musculus; test: Tail-flick latency observed in CF-1 mice after the administration (30 mg/kg) followed by icv administration of DAEM ([D-Ala2,Met5]enkephalin); IA is Inactive; format: functional, organism-based
Procedure, shortened: (§2)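 Male CF-1 mice (20–22 g) given test agent or vehicle sc, followed immediately by icv DAEM (1 μg) or vehicle. Tail-flick latency measured 30 min later, cutoff 10 s, n = 10.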

[5] = target: T2, Neprilysin (Oryctolagus cuniculus, UniProt P08049); test: Inhibitory activity against Enkephalinase from rabbit using method 2 is determined.
T2 sequence (P08049 whole entry): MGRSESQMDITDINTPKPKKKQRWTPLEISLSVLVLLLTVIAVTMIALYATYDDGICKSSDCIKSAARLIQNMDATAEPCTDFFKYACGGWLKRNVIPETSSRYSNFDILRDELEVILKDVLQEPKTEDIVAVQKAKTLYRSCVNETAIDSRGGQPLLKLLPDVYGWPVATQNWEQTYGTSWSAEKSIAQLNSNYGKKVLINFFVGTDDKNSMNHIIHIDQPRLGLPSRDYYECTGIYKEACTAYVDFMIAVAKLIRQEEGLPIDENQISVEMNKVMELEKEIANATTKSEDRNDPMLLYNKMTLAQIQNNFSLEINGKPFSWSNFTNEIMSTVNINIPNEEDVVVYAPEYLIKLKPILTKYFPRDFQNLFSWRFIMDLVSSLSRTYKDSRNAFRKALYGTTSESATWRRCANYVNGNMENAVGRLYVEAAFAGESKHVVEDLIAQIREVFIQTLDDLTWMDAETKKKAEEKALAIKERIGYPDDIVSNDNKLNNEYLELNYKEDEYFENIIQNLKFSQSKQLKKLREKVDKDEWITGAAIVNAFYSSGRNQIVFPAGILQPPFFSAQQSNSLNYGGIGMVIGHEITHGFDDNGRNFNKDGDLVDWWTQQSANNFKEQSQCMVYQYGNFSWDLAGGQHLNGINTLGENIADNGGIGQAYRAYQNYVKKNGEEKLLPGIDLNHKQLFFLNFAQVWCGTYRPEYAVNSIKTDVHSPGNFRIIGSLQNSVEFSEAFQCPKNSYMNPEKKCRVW
Procedure, shortened: (§3)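 Rabbit protease 24.11 (15 ng protein) incubated 10 min at 37 °C with [Tyr-3H]Leu-enkephalin plus unlabeled Leu-enkephalin (1 μM final) in 50 mM Tris-HCl, pH 6.5. Stopped with TFA. Tyr-Gly-Gly product separated from substrate by C4 reverse-phase HPLC (isocratic, 0.09% TFA/acetonitrile). Fractions counted by scintillation.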

[6] = test system: Mus musculus; test: Tail-flick latency observed in CF-1 mice after the administration (30 mg/kg) followed by icv administration of DAEM ([D-Ala2,Met5]enkephalin); format: functional; procedure, shortened: as §2
[7] = target: T2, Neprilysin; test: (§4) Inhibition of enkephalinase activity in membranes prepared from rabbit
[8] = test system: Opioid receptor; test: Ability to displace tritium-labeled naloxone at opiate receptors, at 10 uM concentration
[9] = test system: Mus musculus; test: Stretching activity in male CF-1 mice, after the intra peritoneal administration of acetic acid and subcutaneous administration of compound; format: functional
Procedure, shortened: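 Male CF-1 mice (18–22 g), twelve per dose of agent or vehicle, dosed sc 15 min before ip 3% aqueous acetic acid at 10 mL/kg. Five minutes after irritant, stretching episodes counted over 10 min. ED50 derived from these counts.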

[10] = test system: Mus musculus; test: Doubling of hotplate jump-latency activity in mouse after subcutaneous administration is determined; format: functional; procedure, shortened: as §1
[11] = test system: Mus musculus; test: Antinociceptive effect was determined by mouse hot plate assay after sc administration of the compound; format: functional; procedure, shortened: as §1
[12] = target: T3, Aminopeptidase N (Sus scrofa) (UniProt P15145); test: Inhibition of aminopeptidase; IA is inactive
T3 sequence (whole entry): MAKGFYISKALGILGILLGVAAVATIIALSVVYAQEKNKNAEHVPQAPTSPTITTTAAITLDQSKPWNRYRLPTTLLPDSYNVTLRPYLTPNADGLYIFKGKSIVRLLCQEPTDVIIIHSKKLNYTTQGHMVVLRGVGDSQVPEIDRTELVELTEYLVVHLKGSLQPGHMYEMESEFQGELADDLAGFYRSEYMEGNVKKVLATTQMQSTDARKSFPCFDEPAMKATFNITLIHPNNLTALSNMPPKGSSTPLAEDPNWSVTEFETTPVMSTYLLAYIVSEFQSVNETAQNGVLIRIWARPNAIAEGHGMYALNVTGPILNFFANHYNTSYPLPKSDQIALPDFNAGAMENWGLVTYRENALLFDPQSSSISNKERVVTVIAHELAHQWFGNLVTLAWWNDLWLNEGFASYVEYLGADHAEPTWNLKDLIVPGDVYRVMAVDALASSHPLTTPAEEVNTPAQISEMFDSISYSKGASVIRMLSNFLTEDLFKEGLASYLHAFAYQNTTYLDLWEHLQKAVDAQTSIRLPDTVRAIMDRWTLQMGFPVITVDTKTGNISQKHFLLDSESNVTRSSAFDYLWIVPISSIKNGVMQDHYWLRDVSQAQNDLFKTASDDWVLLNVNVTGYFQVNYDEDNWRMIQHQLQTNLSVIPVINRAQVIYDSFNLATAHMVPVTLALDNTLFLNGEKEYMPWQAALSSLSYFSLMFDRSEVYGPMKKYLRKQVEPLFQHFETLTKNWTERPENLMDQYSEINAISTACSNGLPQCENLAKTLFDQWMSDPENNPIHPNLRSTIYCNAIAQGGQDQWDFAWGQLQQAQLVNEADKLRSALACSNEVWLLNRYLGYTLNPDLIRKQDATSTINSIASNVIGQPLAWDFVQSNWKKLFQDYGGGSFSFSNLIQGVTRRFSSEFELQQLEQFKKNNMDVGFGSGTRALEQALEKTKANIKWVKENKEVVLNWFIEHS
Procedure, shortened: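 Kidney cortex membranes (75 μg protein) incubated 15 min at 37 °C in 50 mM Tris, pH 7.4, with 0.8 mM L-leucine p-nitroanilide (final). Reaction stopped with TCA, tubes centrifuged, p-nitroaniline read as OD at 410 nm.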

[13] = target: Mu-type opioid receptor (Mus musculus) (UniProt P42866); test: Ability to displace tritium-labeled naloxone at opioid receptor, at 10 uM concentration
Chain of Mu-type opioid receptor (Mus musculus) (P42866 whole entry): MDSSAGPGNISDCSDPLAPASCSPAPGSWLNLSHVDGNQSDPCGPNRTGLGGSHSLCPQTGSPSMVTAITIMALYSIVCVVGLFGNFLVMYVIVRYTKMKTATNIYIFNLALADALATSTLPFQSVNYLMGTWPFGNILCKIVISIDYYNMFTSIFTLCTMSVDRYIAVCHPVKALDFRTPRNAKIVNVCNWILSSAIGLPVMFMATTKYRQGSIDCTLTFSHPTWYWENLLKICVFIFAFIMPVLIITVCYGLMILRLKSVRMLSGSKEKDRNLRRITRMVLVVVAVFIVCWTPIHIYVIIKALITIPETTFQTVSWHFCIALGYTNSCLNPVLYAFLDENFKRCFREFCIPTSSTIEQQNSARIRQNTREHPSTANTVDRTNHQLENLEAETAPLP

[14] = target: T2, Neprilysin; test: as §4; procedure, shortened: as §3; remark: listed apart in the source

## CCOC(=O)C(Cc1ccccc1)CC(Cc1ccccc1)C(=O)NCCC(=O)O (stereo unspecified)
[1]
  minimal effective dose: > 100 mg/kg
[2]
  ED200: 16 µg
[3]
  IC50: > 1000 nM
[4]
  Reaction time: inactive

## O=C(O)CCNC(=O)[C@H](Cc1ccccc1)C[C@@H](Cc1ccccc1)C(=O)O
[1]
  minimal effective dose: > 30 mg/kg
[5]
  IC50: 5 nM
[2]
  ED200: 15 µg
[6]
  Reaction time: 8.6 s
[3]
  IC50: 8 nM

## CC(C)C[C@H](NP(=O)(O)O[C@@H]1O[C@@H](C)[C@H](O)[C@@H](O)[C@H]1O)C(=O)N[C@@H](Cc1c[nH]c2ccccc12)C(=O)O [PHOSPHORAMIDON]
[7]
  IC50: 0.4 nM
[3]
  IC50: 0.6 nM

## O=C(O)C(Cc1ccccc1)NC(=O)[C@H](Cc1ccccc1)C[C@@H](Cc1ccccc1)C(=O)O (stereo partly specified)
[3]
  IC50: 29 nM

## O=C(O)CCNC(=O)[C@@H](Cc1ccccc1)C[C@H](Cc1ccccc1)C(=O)O
[3]
  IC50: > 1000 nM

## O=C(O)CCCNC(=O)C(Cc1ccccc1)CC(Cc1ccccc1)C(=O)O (stereo unspecified)
[7]
  IC50: 57 nM

## O=C(O)CCNC(=O)C(CCc1ccccc1)CC(CCc1ccccc1)C(=O)O (stereo unspecified)
[3]
  IC50: 1000 nM

## O=C(NCc1ccc(O)c(O)c1)C(CS)Cc1ccccc1 (stereo unspecified)
[8]
  inhibition: 15%
[9]
  ED50: 5 mg/kg
[3]
  IC50: 12 nM
[10]
  ED200: 15 mg/kg

## O=C(O)CCNC(=O)C(Cc1ccccc1)CC(Cc1ccccc1)C(=O)O (stereo unspecified)
[3]
  IC50: 18 nM

## N#CCCNC(=O)C(Cc1ccccc1)CC(Cc1ccccc1)C(=O)O (stereo unspecified)
[3]
  IC50: > 1000 nM

## O=C(O)c1ccc(NC(=O)[C@@H](Cc2ccccc2)C[C@H](Cc2ccccc2)C(=O)O)cc1
[3]
  IC50: 800 nM

## O=C(O)C(CCc1ccccc1)NC(=O)[C@H](Cc1ccccc1)C[C@@H](Cc1ccccc1)C(=O)O (stereo partly specified)
[3]
  IC50: 5 nM

## O=C(O)C(Cc1c[nH]c2ccccc12)NC(=O)[C@H](Cc1ccccc1)C[C@@H](Cc1ccccc1)C(=O)O (stereo partly specified)
[3]
  IC50: 74 nM

## O=C(O)C(CSCc1ccccc1)NC(=O)[C@H](Cc1ccccc1)C[C@@H](Cc1ccccc1)C(=O)O (stereo partly specified)
[3]
  IC50: 4 nM

## O=C(O)CCNC(=O)[C@H](Cc1ccccc1)C[C@@H](Cc1ccccc1)C(=O)OC1OC(=O)c2ccccc21 (stereo partly specified)
[1]
  minimal effective dose: 30 mg/kg

## O=C(O)CCC(=O)NC(Cc1ccccc1)CC(Cc1ccccc1)C(=O)O (stereo unspecified)
[3]
  IC50: 9 nM

## O=C(O)c1cc(NC(=O)[C@H](Cc2ccccc2)C[C@@H](Cc2ccccc2)C(=O)O)ccc1O
[3]
  IC50: 38 nM

## O=C(O)C(Cc1ccccc1)CC(Cc1ccccc1)C(=O)NCCCO (stereo unspecified)
[3]
  IC50: 1000 nM

## O=C(O)c1cccc(NC(=O)[C@@H](Cc2ccccc2)C[C@H](Cc2ccccc2)C(=O)O)c1
[3]
  IC50: 90 nM

## O=C(O)c1ccccc1NC(=O)C(Cc1ccccc1)CC(Cc1ccccc1)C(=O)O (stereo unspecified)
[3]
  IC50: 1000 nM

## CC1(C)O[C@@H]2O[C@@H](COC(=O)CCNC(=O)[C@H](Cc3ccccc3)C[C@@H](Cc3ccccc3)C(=O)[O-])[C@H]3OC(C)(C)O[C@H]3[C@@H]2O1.[Na+]
[1]
  minimal effective dose: > 30 mg/kg
[6]
  Reaction time: 8.1 s

## O=C([O-])[C@H](Cc1ccccc1)C[C@@H](Cc1ccccc1)C(=O)NCc1ccc(O)c(O)c1.[Na+]
[11]
  ED200: >100 mg/kg
[3]
  IC50: 20 nM

## O=C(O)C(COCc1ccccc1)NC(=O)[C@H](Cc1ccccc1)C[C@@H](Cc1ccccc1)C(=O)O (stereo partly specified)
[3]
  IC50: 6 nM

## CC1(C)O[C@H]2[C@H](COC(=O)CCNC(=O)[C@H](Cc3ccccc3)C[C@@H](Cc3ccccc3)C(=O)O)OC(=O)[C@H]2O1
[1]
  minimal effective dose: > 30 mg/kg
[6]
  Reaction time: 9.8 s

## O=C(O)CCNC(=O)C(CC1CCCCC1)CC(CC1CCCCC1)C(=O)O (stereo unspecified)
[3]
  IC50: 1000 nM

## CC(C)CC(NC(=O)[C@H](Cc1ccccc1)C[C@@H](Cc1ccccc1)C(=O)O)C(=O)O (stereo partly specified)
[3]
  IC50: 40 nM

## COc1cc(CNC(=O)C(CS)Cc2ccccc2)ccc1O (stereo unspecified)
[12]
  inhibition: inactive
[13]
  inhibition: 30%
[14]
  IC50: 9 nM
[9]; sc
  ED50: 5.5 mg/kg
[10]
  ED200: 6 mg/kg

## O=C(O)Cc1ccccc1NC(=O)[C@H](Cc1ccccc1)C[C@@H](Cc1ccccc1)C(=O)O
[3]
  IC50: 25 nM

## O=C(O)CCC(=O)NC(Cc1ccccc1)C[C@@H](Cc1ccccc1)C(=O)O (stereo partly specified)
[7]
  IC50: 2 nM

## O=C(O)CCCNC(=O)[C@H](Cc1ccccc1)C[C@@H](Cc1ccccc1)C(=O)O
[14]
  IC50: 1.4 nM

## O=C(O)CNC(=O)[C@H](Cc1ccccc1)C[C@@H](Cc1ccccc1)C(=O)O
[3]
  IC50: 4 nM

## O=C(O)CC(=O)NC(Cc1ccccc1)CC(Cc1ccccc1)C(=O)O (stereo unspecified)
[7]
  IC50: 62 nM

## O=C(O)CCCC(=O)NC(Cc1ccccc1)CC(Cc1ccccc1)C(=O)O (stereo unspecified)
[7]
  IC50: 12 nM
